Results taken from ChEMBL document CHEMBL1127092, “Crystal and molecular structure and in vitro antiproliferative and antitumor activity of two organotin (IV) carbohydrate compounds” (J Med Chem, 1993).

How the values were obtained:
Type in all cases: functional, cell-based, Mus musculus
L1210 = assay: Antitumor activity against L1210 cell line determined by reduction of the [3H]thymidine incorporation after a 24-h incubation period
How it was run: (§1)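 Mouse ascites tumor cells harvested 7 days after i.p. transplantation, washed, preincubated 4 h at 2.10^5 cells/mL in RPMI 1640 with 10% FCS and 1 mM glutamine under 5% CO2. Cells then exposed to compounds (ethanol stocks diluted in medium) for 24 h at 37°C. [3H]TdR (0.5 μCi) was added […] and cells were harvested 8 h later. Values are means of two experiments, each in 4-fold.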

MOPC 315 = assay: Antitumor activity against MOPC315 cell line determined by reduction of the [3H]thymidine incorporation after a 24-h incubation period; how it was run: as §1
P815 = assay: Antitumor activity against P815 cell line determined by reduction of the [3H]thymidine incorporation after a 24-h incubation period; how it was run: as §1

| Substance | IC50 (L1210) | IC50 (MOPC 315) | IC50 (P815) |
| --- | --- | --- | --- |
| 5-(2,2-Dimethyl-[1,3]dioxolan-4-yl)-2,2-dimethyl-6-triphenylstannanyl-tetrahydro-furo[2,3-d][1,3]dioxol-6-ol | 760 nM | 670 nM | 540 nM |
| TRIPHENYLTIN CHLORIDE | 180 nM | 200 nM | 130 nM |
| 5-(2,2-Dimethyl-[1,3]dioxolan-4-yl)-2,2-dimethyl-6-[(triphenylstannanyl)-methyl]-tetrahydro-furo[2,3-d][1,3]dioxol-6-ol | > 5000 nM | > 5000 nM | > 5000 nM |
